Assay outcomes deposited in PubChem BioAssay by The Scripps Research Institute Molecular Screening Center.
Only some compounds are listed: those with a hit (about 1.9% of all), similar ones and a draw of the others.
M5 antag – human M5 muscarinic receptor antagonists, primary screen, CHO cells, Fluo-8 calcium fluorescence. inhibition, % at 3 µM. Muscarinic acetylcholine receptor M5 (Homo sapiens), P08912. actives 0.59% (n = 360,000). AID 624040, 2012. CHO-hM5 cells, ACh EC80;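 active = inhibition above a per-plate cutoff, the mean of that plate's test compounds plus 3 SD, cut at about 27% in these data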;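 also: 0% = acetylcholine EC80 with DMSO and 100% = DMSO without agonist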
Target sequence (P08912 whole entry, looked up): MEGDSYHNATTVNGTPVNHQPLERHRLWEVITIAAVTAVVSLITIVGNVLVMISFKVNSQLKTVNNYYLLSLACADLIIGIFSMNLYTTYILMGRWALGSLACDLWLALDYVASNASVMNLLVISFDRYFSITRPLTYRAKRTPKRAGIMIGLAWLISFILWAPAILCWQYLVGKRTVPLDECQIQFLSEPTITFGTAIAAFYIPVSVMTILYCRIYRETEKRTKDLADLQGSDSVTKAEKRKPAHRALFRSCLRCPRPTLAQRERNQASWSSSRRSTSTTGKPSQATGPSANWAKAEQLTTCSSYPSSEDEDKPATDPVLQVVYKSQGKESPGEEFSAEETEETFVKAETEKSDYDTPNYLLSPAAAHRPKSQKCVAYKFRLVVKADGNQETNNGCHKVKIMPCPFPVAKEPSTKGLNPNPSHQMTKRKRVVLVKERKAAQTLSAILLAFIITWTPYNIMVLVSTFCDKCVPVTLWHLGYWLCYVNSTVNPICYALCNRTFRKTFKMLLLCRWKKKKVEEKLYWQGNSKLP
CHRM4 agonist – human M4 muscarinic receptor agonists, primary screen, CHO-K1 cells, Fluo-8 calcium fluorescence | Muscarinic acetylcholine receptor M4 (Homo sapiens), P08173 | CHO-K1 hM4/Gqi5; vehicle 0%, full acetylcholine response 100% | activation, % at 3 µM | actives 0.14% (n = 360,000) | AID 624127, 2012;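 active = activation above the run mean over all test wells plus 3 SD, cut at about 32% in these data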;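 also: peak over basal fluorescence ratio per well then scaled between controls; 0% = DMSO wells and 100% = acetylcholine at EC100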
M5 ag – human M5 muscarinic receptor agonists, primary screen, CHO-K1 cells, Fluo-8 calcium fluorescence; activation, % at 3 µM; actives 0.19% (n = 360,000); CHO-K1 hM5 cells; 0% DMSO wells, 100% maximal acetylcholine response; AID 624037, 2012;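 active = activation above the run's mean over test compounds plus 3 SD, cut at about 23% in these data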;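 also: signal is peak over basal fluorescence ratio across the kinetic read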
M5 PAM – human M5 muscarinic receptor positive allosteric modulators, primary screen, CHO-K1 cells, Fluo-8 calcium fluorescence; actives 0.3% (n = 360,000); activation, % at 3 µM; CHO-K1 hM5, ACh EC20 PAM; 0% = ACh EC20, 100% = ACh EC100; AID 624038, 2012;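 active = activation above the run cutoff, the mean activation of all test compounds plus 3 SD, cut at about 18% in these data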
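System: CHO-K1 cell line with stable human muscarinic M5 receptor expression | Also added: EC20 acetylcholine as agonist stimulus | Compound: One concentration, 3 µM final (nominal) | Timing: Fluo-8 loading 80 min at 37 °C plus 30 min room temperature | Measured by: Fluo-8 calcium dye fluorescence, kinetic read | Read-out basis: % activation, ACh-normalized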
CHRM4 PAM – human M4 muscarinic receptor positive allosteric modulators, primary screen, CHO-K1 cells, Fluo-8 calcium fluorescence; actives 0.4% (n = 360,000); AID 624126, 2012; CHO-K1 hM4/Gqi5, ACh EC20; 0% = ACh EC20, 100% = maximal ACh; Muscarinic acetylcholine receptor M4 (Homo sapiens), P08173; activation, % at 3 µM;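 active = activation above its plate's cutoff, the mean activation of sample wells plus 3 SD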
CHRM4 antagonist – human M4 muscarinic receptor antagonists, primary screen, CHO cells, Fluo-8 calcium fluorescence; Muscarinic acetylcholine receptor M4 (Homo sapiens), P08173; CHO-hM4 cells, ACh EC80; inhibition, % at 3 µM; actives 0.73% (n = 360,000); AID 624125, 2012;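 active = inhibition above its plate's cutoff, the mean inhibition of sample wells plus 3 SD, cut at about 27% in these data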;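 also: 0% = acetylcholine EC80 with DMSO and 100% = DMSO without agonist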
An asterisk follows results filed as active.

SMILES | M5 antag | CHRM4 agonist | M5 ag | M5 PAM | CHRM4 PAM | CHRM4 antagonist
CN1CCC(=C(c2ccccc2)c2ccc(Br)cc2)CC1 | 30* | 12 | -15 | -34 | -47 | 12
COc1ccc(CNC(=O)CN(C2CCCCC2)S(C)(=O)=O)cc1 | -3 | 2 | -3 | 7 | 26* | -5
COc1cccc(C2C(C(=O)c3cccs3)=C(O)C(=O)N2c2cc(C)on2)c1 (stereo unspecified) | 2 | 0 | 2 | 26* | 6 | -15
COc1ccc(N2C(=O)CSC2c2ccc(F)c(F)c2)cc1 (stereo unspecified) | 4 | 1 | -9 | -7 | -9 | 12
O=C1CC(c2ccccc2)CN1C(=O)c1cccnc1 (stereo unspecified) | -5 | 1 | 2 | 19* | 18 | -5
Cc1cccc(C)c1NC(=O)CN(C)C(=O)c1ccc(OCc2ccccc2)cc1 | -4 | 1 | 1 | 7 | 16* | -15
Cc1ccc(S(=O)(=O)NC(=O)N2CCCC2)cc1 | 1 | 0 | 6 | 4 | -1 | -6
CN(C)CCNc1nc(-c2ccccc2CO)c2sccc2n1 | 37* | 1 | -4 | -20 | -10 | 21
CCc1cc(=O)oc2cc(OCC(=O)O)c(Cl)cc12 | -8 | 1 | -9 | 20* | 5 | 12
O=Cc1ccccc1Oc1ccccc1 | -1 | 0 | 2 | 4 | 1 | 1
CCNC(=S)NC1CC2CCC(C1)N2Cc1ccccc1 (stereo unspecified) | 11 | 0 | -6 | -8 | -7 | 5
CCCC(=O)OCCNc1cc(Sc2nccn2C)c2nonc2c1[N+](=O)[O-] | 21 | 2 | -2 | -10 | -4 | 36*
Cc1ccc(S(=O)(=O)Nc2ccc(Nc3nccn4c(-c5ccc6ccccc6c5)cnc34)cc2)cc1 | 6 | 0 | -1 | -9 | 4 | -4
CCOC(=O)N1CCN(c2ncnc3c2cnn3-c2ccc(OC)cc2)CC1 | -9 | 3 | 5 | 0 | 28* | -10
O=C(c1[nH]c(C(F)(F)F)nc1-c1ccccc1)N1CCN(c2ncc(C(F)(F)F)cc2Cl)CC1 | 13 | 37* | 16 | -3 | -8 | 22
COCCNC(=O)/C(C#N)=C/c1c(N2CCN(C)CC2)nc2ccccn2c1=O | 9 | 1 | -2 | 0 | 4 | 5
CN1CCN(C(=O)c2cccc(S(=O)(=O)N3CCCC3)c2)CC1 | 0 | 1 | 2 | 4 | 8 | 0
Cc1nnc(SCC(=O)Nc2cccc(S(=O)(=O)N3CCCC3)c2)n1C1CC1 | 10 | -1 | 3 | 4 | 0 | 3
CN(C)c1ncnc2c1ncn2[C@H]1CN(C2CCCC2)C[C@@H](CO)O1 | -2 | 0 | 1 | 0 | -4 | -9
COc1cc(NC(=O)COc2cc(O)c3c(c2)OC(C)(C)CC3=O)cc(OC)c1OC | 43* | 31 | 13 | -25 | -10 | 3
COc1ccc(S(=O)(=O)N2CCCCC2)cc1NC(=O)CN(C)C1CCCCC1 | 4 | 3 | -7 | 3 | 4 | -9
CN(C)C1=NC[C@H](Cc2ccccc2)N1CC1CCC(C(C)(C)C)CC1 (stereo partly specified) | 10 | 5 | 0 | -1 | 1 | 3
NC(=O)c1oc2ccccc2c1NC(=O)c1ccc(F)cc1 | 8 | 7 | 1 | -12 | -18 | 39*
O=C(NCc1ccccc1)C1C(c2ccc3c(c2)OCO3)=Nc2ccccc2N1C(=O)c1ccco1 (stereo unspecified) | 2 | 4 | 1 | -2 | 0 | 1
Cn1nnnc1SCC(=O)N1c2ccccc2Sc2ccc(Cl)cc21 | 10 | 2 | -12 | -13 | -13 | 14
SMILES | M5 antag | CHRM4 agonist | M5 ag | M5 PAM | CHRM4 PAM | CHRM4 antagonist
Cc1cccc(NC(=O)COc2ccc(Br)cc2)n1 | 26 | 0 | -3 | 33* | 3 | 1
COC(=O)c1ccc(CN2CCC(CO)(Cc3ccccc3Cl)CC2)cc1 | 0 | 2 | -11 | -3 | -24 | 27*
O=C(NCCCN1CCOCC1)c1ccc2c(c1)N(Cc1cccc(Cl)c1)C(=O)CS2 | 9 | 3 | -7 | -13 | -20 | 36*
CC1CCCCN1CCCNc1ccc(C(CC(N)=O)NC(=O)Cc2ccc(Cl)cc2)cc1[N+](=O)[O-] (stereo unspecified) | 8 | 0 | -3 | 0 | 2 | -1
COc1ccc2c(C#CCCO)c(-c3ccc(S(C)(=O)=O)cc3)sc2c1 | 18 | 27 | -6 | -18 | -13 | 32*
OC(c1ccccc1)(c1ccccc1)C1CCN(CCCOc2ccc(F)cc2)CC1 | 55* | 18 | -4 | -24 | -16 | 65*
Cc1ccc(/C=C/C(=O)Nc2ccc(S(=O)(=O)Nc3ncccn3)cc2)cc1 | -14 | 2 | 6 | 26* | 6 | -6
N/C(Cc1ccccc1Sc1ccccc1)=N\O | 11 | 2 | 0 | -7 | 4 | -1
CC(C1=C(CCN(C)C)Cc2ccccc21)c1ccccn1 (stereo unspecified) | 7 | 0 | -13 | -37 | -10 | 64*
O=C(OCC(=O)c1ccc[nH]1)c1cncc(Br)c1 | -1 | 2 | 3 | -7 | -1 | 7
COc1cc(-c2nnc(CSc3nnc(Nc4ccc(Oc5ccccc5)cc4)s3)o2)cc(OC)c1OC | 12 | 2 | -1 | -8 | -11 | -1
CCn1c(N)c(C(=O)NCCOC)sc1=S | -4 | 2 | -1 | -1 | 17 | -8
CCOc1ccc(-c2c(C(=O)N/N=C(\C)c3cccnc3)nnn2-c2nonc2N)cc1 | -4 | 3 | 7 | 20* | 11 | 8
COCCNC(=O)C1CCCN(C(=O)c2cc(-c3cccs3)oc2C)CC1 (stereo unspecified) | 1 | -1 | -1 | 0 | 1 | 2
Cc1c(CCC(=O)O)c(=O)oc2cc3occ(-c4ccc(F)cc4)c3cc12 | 38* | 1 | -1 | 35* | 5 | -12
CC(C)OC(=O)Nc1ccc2c(c1)N(C(=O)N1CCN(C)CC1)c1ccccc1CC2 | 46* | 1 | -18 | -29 | -14 | 28*
